24 molecules from article PMC4661106 (Bioorganic & medicinal chemistry, 2015) can be followed below.

The target of series [1] is T1, HIV-1 PR (Human immunodeficiency virus type 1 group M subtype B, UniProt P04585). In kind it is biochemical.
For the next series, the system named is MT-4 cells. As to the kind of experiment: Endpoint cytotoxicity assay, viable cells by trypan-blue dye exclusion. In kind it is cell-based. Particulars: three days, Figure 5; for general cytotoxicity to MT-4 cells: at 100 μM; for general cytotoxicity: tolerated by MT-4 cells: up to 50 μM. Summed up:
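Uninfected MT-4 cells were seeded at 2 × 10^5 cells/ml, in triplicate, in medium with carrier only or test compound at 10, 50 or 100 μM. Compounds were dissolved in DMSO and diluted in medium to a final DMSO of 0.25%. Incubation was 37 °C, 5% CO2. After three days, viable cells were counted by trypan-blue dye exclusion.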

Series [2] has as its system HIV replication in TZM-bl cells. As to the kind of experiment: Viral replication inhibition assay, luciferase reporter. The conditions noted are these: doses of 50 μM or higher, MOI = 0.01. It is filed as cell-based. A digest of the protocol: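 TZM-bl cells (HeLa-derived; CD4, CCR5, CXCR4; tat-driven luciferase) were seeded at 1×10^4 cells/mL and incubated overnight. The medium was then replaced with replication-competent pNL4-3 HIV or mock, in medium with carrier or test compound at final 25, 50 or 100 μM. Final DMSO was 0.25%. Conditions were run in triplicate. On the indicated days post infection, cells were PBS-washed and luciferase was read. RLU was expressed relative to the untreated control.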
Background: In a reporter assay the amount or activity of a reporter protein is the signal.

Another series in a line: Compound solubility. It is filed as physicochemical.
For series [3], the target named is T1, HIV-1 PR. As to the kind of experiment: Michaelis-Menten kinetics, mode of inhibition. It is filed as biochemical. Particulars: Michaelis-Menten analysis, Figure 4.

The structures appear in SMILES notation.

As a reminder, the Ki is the equilibrium dissociation constant of an inhibitor or competing ligand from its target. A high value points to weaker binding. With `CCC(C)[C@@H]1N=C(C)c2ccc(C(=O)OC(C)(C)C)cc2NC1=O` (stereo in doubt) [Compound 6e, (S)-tert-Butyl 3-((R)-sec-butyl)-5-methyl-2-oxo-2,3-dihydro-1H-benzo[e][1,4]diazepine-8-carboxylate], the Ki on HIV-1 PR [1] was > 200 µM.
On the same count and under the same terms, in the case of `CC1=NCC(=O)Nc2cc(C(=O)OC(C)(C)C)ccc21` [Compound 6a, tert-Butyl 5-methyl-2-oxo-2,3-dihydro-1H-benzo[e][1,4]diazepine-8-carboxylate] it was > 200 µM; in that of `CC1=N[C@@H](C)C(=O)Nc2cc(C(=O)OC(C)(C)C)ccc21` [Compound 6b, (S)-tert-Butyl 3,5-dimethyl-2-oxo-2,3-dihydro-1H-benzo[e][1,4]diazepine-8-carboxylate], > 200 µM; in that of `CC1=N[C@H](CC(C)C)C(=O)Nc2cc(C(=O)OC(C)(C)C)ccc21` [Compound 6d, (R)-tert-Butyl 3-isobutyl-5-methyl-2-oxo-2,3-dihydro-1H-benzo[e][1,4]diazepine-8-carboxylate], > 200 µM.
Same read-out and setting: in the case of `CC1=N[C@@H](C)C(=O)Nc2cc(C(=O)O)ccc21` [Compound 7b, (S)-3,5-Dimethyl-2-oxo-2,3-dihydro-1H-benzo[e][1,4]diazepine-8-carboxylic acid] it was > 200 µM; in that of `CC1=N[C@@H](CC(C)C)C(=O)Nc2cc(C(=O)O)ccc21` [Compound 7c, (S)-3-Isobutyl-5-methyl-2-oxo-2,3-dihydro-1H-benzo[e][1,4]diazepine-8-carboxylic acid], > 200 µM.
Regarding `CC1=N[C@H](CC(C)C)C(=O)Nc2cc(C(=O)O)ccc21` [Compound 7d, (R)-3-Isobutyl-5-methyl-2-oxo-2,3-dihydro-1H-benzo[e][1,4]diazepine-8-carboxylic acid], the inhibition constant Ki at HIV-1 PR [1] was > 200 µM.
Same read-out and setting: in the case of `CC1=N[C@@H](Cc2ccccc2)C(=O)Nc2cc(C(=O)O)ccc21` [Compound 7f, (S)-3-Benzyl-5-methyl-2-oxo-2,3-dihydro-1H-benzo[e][1,4]diazepine-8-carboxylic acid] it was > 200 µM; in that of `CC1=N[C@H](Cc2ccccc2)C(=O)Nc2cc(C(=O)O)ccc21` [Compound 7g, (R)-3-benzyl-5-methyl-2-oxo-2,3-dihydro-1H-benzo[e][1,4]diazepine-8-carboxylic acid], > 200 µM; in that of `CC1=N[C@H](CC(C)C)C(=O)N(Cc2ccccc2)c2cc(C(=O)OC(C)(C)C)ccc21` [Compound 8h, (R)-tert-Butyl 1-benzyl-3-isobutyl-5-methyl-2-oxo-2,3-dihydro-1H-benzo[e][1,4]diazepine-8-carboxylate], > 200 µM.
The same measure, in the same setting: in the case of `CC1=N[C@H](CC(C)C)C(=O)N(Cc2ccncc2)c2cc(C(=O)OC(C)(C)C)ccc21` [Compound 8m, (R)-tert-Butyl 3-isobutyl-5-methyl-2-oxo-1-(pyridin-4-ylmethyl)-2,3-dihydro-1H-benzo[e][1,4]diazepine-8-carboxylate] it was > 200 µM.
On the same count and under the same terms, in the case of `CCCCCCCCCCNC(=O)CN1C(=O)[C@@H](CC(C)C)N=C(C)c2ccc(C(=O)OC(C)(C)C)cc21` [Compound 8o, (R)-tert-Butyl 3-isobutyl-5-methyl-2-oxo-1-(2-oxo-2-(decylamino)ethyl)-2,3-dihydro-1H-benzo[e][1,4]diazepine-8-carboxylate] it was > 200 µM.
In the case of `CCCCCCNC(=O)CN1C(=O)[C@@H](CC(C)C)N=C(C)c2ccc(C(=O)OC(C)(C)C)cc21` [Compound 8q, (R)-tert-Butyl 3-isobutyl-5-methyl-2-oxo-1-(2-oxo-2-(hexylamino)ethyl)-2,3-dihydro-1H-benzo[e][1,4]diazepine-8-carboxylate], the inhibition constant Ki at HIV-1 PR [1] is > 200 µM.
As to `CC1=N[C@H](CC(C)C)C(=O)N(CC(=O)N2CCN(C(=O)OCc3ccccc3)CC2)c2cc(C(=O)OC(C)(C)C)ccc21` [Compound 8s, (R)-tert-Butyl 1-(2-(4-((benzyloxy)carbonyl)piperazin-1-yl)-2-oxoethyl)-3-isobutyl-5-methyl-2-oxo-2,3-dihydro-1H-benzo[e][1,4]diazepine-8-carboxylate], the Ki at HIV-1 PR [1] is > 200 µM.
On the same count and under the same terms, in the case of `CC1=N[C@H](CC(C)C)C(=O)N(CC(=O)N2CCN(C(=O)OCC3c4ccccc4-c4ccccc43)CC2)c2cc(C(=O)OC(C)(C)C)ccc21` [Compound 8t, (R)-tert-Butyl 1-(2-(4-(((9H-fluoren-9-yl)methoxy)carbonyl)piperazin-1-yl)-2-oxoethyl)-3-isobutyl-5-methyl-2-oxo-2,3-dihydro-1H-benzo[e][1,4]diazepine-8-carboxylate] it was > 200 µM.
For the molecule `CC1=N[C@H](CC(C)C)C(=O)N(Cc2ccc(C3CCCCC3)cc2)c2cc(C(=O)O)ccc21` [Compound 9d, (R)-1-(4-Cyclohexylbenzyl)-3-isobutyl-5-methyl-2-oxo-2,3-dihydro-1H-benzo[e][1,4]diazepine-8-carboxylic acid], in the series with MT-4 cells, the “general cytotoxicity to MT-4 cells” value is “particularly cytotoxic” and the “general cytotoxicity: tolerated by MT-4 cells” value (from here on “general cytotoxicity: tolerated”) is “tolerated”. The “inhibition of HIV replication within cells (RLU relative to control)” value (“inhibition … (RLU relative to control)” for short) in series [2] was “appeared to inhibit HIV replication”.
As for `CC1=N[C@H](CC(C)C)C(=O)N(Cc2ccccc2)c2cc(C(=O)O)ccc21` [Compound 9h, (R)-1-Benzyl-3-isobutyl-5-methyl-2-oxo-2,3-dihydro-1H-benzo[e][1,4]diazepine-8-carboxylic acid], the Ki at HIV-1 PR [1] was > 200 µM.
As to `CC1=N[C@H](CC(C)C)C(=O)N(Cc2ccc(-c3ccccc3)cc2)c2cc(C(=O)O)ccc21` [Compound 9j, (R)-1-([1,1′-Biphenyl]-4-ylmethyl)-3-isobutyl-5-methyl-2-oxo-2,3-dihydro-1H-benzo[e][1,4]diazepine-8-carboxylic acid], in the series with MT-4 cells, the “general cytotoxicity to MT-4 cells” value is “particularly cytotoxic” and the “general cytotoxicity: tolerated” value is listed as “tolerated”. Further, the “inhibition … (RLU relative to control)” value in series [2] is listed as “appeared to inhibit HIV replication”.
Turning to `CC1=N[C@H](CC(C)C)C(=O)N(CC(C)C)c2cc(C(=O)O)ccc21` [Compound 9k, (R)-1,3-Diisobutyl-5-methyl-2-oxo-2,3-dihydro-1H-benzo[e][1,4]diazepine-8-carboxylic acid], the Ki on HIV-1 PR [1] is > 200 µM.
On the same count and under the same terms, in the case of `CC1=N[C@H](CC(C)C)C(=O)N(CC(=O)O)c2cc(C(=O)O)ccc21` [Compound 9l, (R)-1-(Carboxymethyl)-3-isobutyl-5-methyl-2-oxo-2,3-dihydro-1H-benzo[e][1,4]diazepine-8-carboxylic acid] it was > 200 µM.
Still for that read-out and setting: in the case of `CC1=N[C@H](CC(C)C)C(=O)N(Cc2ccncc2)c2cc(C(=O)O)ccc21` [Compound 9m, (R)-3-Isobutyl-5-methyl-2-oxo-1-(pyridin-4-ylmethyl)-2,3-dihydro-1H-benzo[e][1,4]diazepine-8-carboxylic acid] it was > 200 µM.
As to `CCCCCCCCCCNC(=O)CN1C(=O)[C@@H](CC(C)C)N=C(C)c2ccc(C(=O)O)cc21` [Compound 9o, (R)-3-Isobutyl-5-methyl-2-oxo-1-(2-oxo-2-(decylamino)ethyl)-2,3-dihydro-1H-benzo[e][1,4]diazepine-8-carboxylic acid], in the series on MT-4 cells, the “general cytotoxicity to MT-4 cells” value is “particularly cytotoxic” and the “general cytotoxicity: tolerated” value is “tolerated”. Further, the “inhibition … (RLU relative to control)” value in series [2] is “appeared to inhibit HIV replication”. In addition, the solubility entry in “Compound solubility” is listed as “poor solubility”. For the same molecule, the mode of inhibition result on HIV-1 PR [3] is “competitive inhibitor”.
With `CCCCCCCCCCCCCCCCNC(=O)CN1C(=O)[C@@H](CC(C)C)N=C(C)c2ccc(C(=O)O)cc21` [Compound 9p, (R)-3-isobutyl-5-methyl-2-oxo-1-(2-oxo-2-(hexadecylamino)ethyl)-2,3-dihydro-1H-benzo[e][1,4]diazepine-8-carboxylic acid], in the series with MT-4 cells, the “general cytotoxicity to MT-4 cells” value is reported as “particularly cytotoxic” and the “general cytotoxicity: tolerated” value is given as “All but 9p were tolerated”. Further, in series [2], the “inhibition … (RLU relative to control)” value was “appeared to inhibit HIV replication”.
As to `CC1=N[C@H](CC(C)C)C(=O)N(CC(=O)N2CCNCC2)c2cc(C(=O)O)ccc21` [Compound 9r, (R)-3-Isobutyl-5-methyl-2-oxo-1-(2-oxo-2-(piperazin-1-yl)ethyl)-2,3-dihydro-1H-benzo[e][1,4]diazepine-8-carboxylic acid], the Ki at HIV-1 PR [1] is > 200 µM.
